Source: PubChem
Mdm2-MdmX inh = human Mdm2/MdmX binding inhibition. SaOS-2 split-luciferase Mdm2/MdmX complementation, luminescence. inhibition, % at 8 µM. actives 3% (n = 330,000). AID 485346;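 active = inhibition of at least 50% at 8 µM in the primary screen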
Target sequence (O15151 whole entry, looked up): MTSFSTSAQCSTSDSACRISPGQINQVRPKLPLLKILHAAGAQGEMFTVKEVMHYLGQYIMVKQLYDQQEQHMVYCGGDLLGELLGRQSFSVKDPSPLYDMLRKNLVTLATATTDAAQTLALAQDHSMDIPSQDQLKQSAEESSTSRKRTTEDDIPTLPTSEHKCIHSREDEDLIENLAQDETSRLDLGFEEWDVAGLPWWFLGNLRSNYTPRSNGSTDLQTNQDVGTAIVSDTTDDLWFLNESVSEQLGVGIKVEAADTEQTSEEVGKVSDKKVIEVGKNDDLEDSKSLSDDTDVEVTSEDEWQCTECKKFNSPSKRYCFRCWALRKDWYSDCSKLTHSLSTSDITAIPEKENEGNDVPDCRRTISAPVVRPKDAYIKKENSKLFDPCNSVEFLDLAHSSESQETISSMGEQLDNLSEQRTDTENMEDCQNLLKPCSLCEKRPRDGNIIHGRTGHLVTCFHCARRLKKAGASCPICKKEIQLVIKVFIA
Target sequence (Q00987 whole entry, looked up): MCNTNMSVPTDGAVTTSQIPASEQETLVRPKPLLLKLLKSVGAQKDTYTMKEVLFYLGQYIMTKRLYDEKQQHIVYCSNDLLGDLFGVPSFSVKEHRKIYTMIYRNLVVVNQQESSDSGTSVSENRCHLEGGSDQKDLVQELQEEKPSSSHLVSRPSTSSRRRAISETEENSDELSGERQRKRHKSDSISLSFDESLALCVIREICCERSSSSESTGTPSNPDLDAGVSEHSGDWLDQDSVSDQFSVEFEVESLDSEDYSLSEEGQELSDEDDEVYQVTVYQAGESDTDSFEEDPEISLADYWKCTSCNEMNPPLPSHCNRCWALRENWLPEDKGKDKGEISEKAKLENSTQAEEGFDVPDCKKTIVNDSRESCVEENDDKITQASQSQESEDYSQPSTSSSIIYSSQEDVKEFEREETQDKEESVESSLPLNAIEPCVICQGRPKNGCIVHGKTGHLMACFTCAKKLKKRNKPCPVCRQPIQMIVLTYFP
MDM2 E3 inh = Mdm2 E3 ligase (human) inhibition; signal enhancement, % at 5 µM; Q00987; AID 1230; actives 0.11% (n = 210,000); cell-based MDM2 ubiquitination luciferase reporter, 2 h; 0 = plate control, 100 = twice control, blank-subtracted;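 active = signal enhancement of 30% or more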;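 also: luminescence tracks abundance of the self-degrading MDM2-luciferase fusion protein; higher signal means inhibition of MDM2 E3 ligase activity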
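Test system: stable mammalian line carrying autodegrading MDM2–luciferase fusion reporter; quantity: 2000 cells in each well; times: 4 h cell settling then 2 h compound exposure, 37 °C; detection: luminescence with SteadyLite reagent, 15 min at room temperature; evaluation: percent signal gain over controls, blank-subtracted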
Dynein transport = dynein cargo transport inhibition. 3617.4 mouse cells, GR-EGFP nuclear translocation imaging; test concentration mostly 20 µM; stimulated with dexamethasone, 1 µM; hits give low values. z-score, hits read low. actives 0.47% (n = 220,000). AID 1381;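 active = plate z-score of nuclear minus cytoplasmic receptor signal below a set negative limit, without overly bright fluorescence or cell loss, cut at about -3.5 in these data, passing the limit was not always enough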;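 also: z-score of nuclear minus cytoplasmic ring GR-EGFP intensity difference per well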
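Also added – dexamethasone, 1.0 µM final · Buffer or medium – tet-free, stripped-serum medium · Schedule – induction 48 h, compound 1 h, agonist 30 min · Detection – formaldehyde fixation, Hoechst nuclear stain, 10x automated fluorescence imaging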
Beta2AR agonist = activates human beta-2 adrenergic receptor causing internalization. P07550. response, % (no concentration beside the values). AID 504454. Am2.2-beta2AR cells, FAP receptor internalization, flow cytometry. actives 0.43% (n = 340,000);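 active = response above a set limit, near 3 SD of response in nonfluorescent compounds, cut at about 42% in these data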
UPR XBP1 act = adaptive UPR (XBP1) activation. CHO-XBP1 luciferase reporter, IRE1-XBP1 UPR activation, luminescence; percent of tunicamycin response, DMSO as zero. activation, % at 20 µM. actives 0.33% (n = 330,000);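 active = versus positive control, 20 µM dose yields 30% or more activation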;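 also: 100% = tunicamycin at 10 µg/mL and 0% = DMSO only wells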
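Test system: CHO-XBP1 luciferase reporter cells | Buffer or medium: Serum-containing F12 medium, 10% FBS | Schedule: 6 h compound exposure at 37 °C, 5% CO2 | Detection: Steady-Glo luciferase glow luminescence, 10 min after reagent addition | Read-out basis: Activation, % of tunicamycin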
CHOP UPR activ = activators of apoptotic arm of unfolded protein response (CHOP). CHO-CHOP luciferase reporter, UPR activation, luminescence; percent of tunicamycin response over DMSO baseline. actives 0.34% (n = 330,000). activation, % at 10 µM;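 active = at 10 µM dose, activation of 40% or more, normalized to positive control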;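 also: 100% = tunicamycin at 10 µg/mL and 0% = DMSO alone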
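Dosing – one dose, 10 µM in 0.5% DMSO · System – CHO-CHOP cells, stable luciferase reporter of PERK-eIF2a-CHOP signalling · Input – 500 cells/well · Control set – tunicamycin 10 µg/mL final as positive, DMSO-only wells as negative · Timing – 6 h compound treatment, 37 °C · Measure – % activation vs tunicamycin · Technique – luminescence read with Steady-Glo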
Dynein inh conf = dynein cargo transport inhibition, confirmation | shares compounds with Dynein transport | 3617.4 GR-EGFP nuclear translocation imaging, dexamethasone-induced | calls only at 20 µM | actives 69% (n = 1,000) | AID 463116;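 active = inhibition of receptor movement into the nucleus at or above a set limit in both runs, with normal cell brightness and cell count; inconclusive = limit reached in only one run, brightness and count normal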;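 also: dexamethasone at 1 µM final in well for 30 min; nuclear minus cytoplasmic GR-EGFP mean intensity difference in channel 2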
UPR CHOP confirm = apoptotic UPR (CHOP) activation, confirmed | actives 64% (n = 1,000) | activation, % at 10 µM | CHO-CHOP cells, CHOP-luciferase reporter luminescence; percent of tunicamycin response, DMSO as zero | AID 463112 | shares compounds with CHOP UPR activ; in the data active = activation above about 33%;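 also: 0% = DMSO wells and 100% = tunicamycin 10 µg/mL wells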
Mdm2 MdmX conf = human Mdm2/MdmX binding inhibition, confirmed; shares compounds with Mdm2-MdmX inh; actives 55% (n = 10,000); inhibition, % at 8 µM; AID 489028; luminescent assay; in the data active = inhibition above about 40%
Full FLuc ctr = inhibits full-length luciferase, flagging false Mdm2/MdmX hits; actives 77% (n = 6,200); AID 504607; SaOS-2 full-length luciferase counterscreen, luminescence; shares compounds with Mdm2-MdmX inh; inhibition, % at 8 µM;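 active = mean inhibition at 8 µM reaching about 37%, which flags the compound as non-specific, limit read from the data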;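 also: p53-null SaOS-2 cells with luciferase driven by a doxycycline-inducible promoter; compound on cells about two nights before reading with doxycycline added after day one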
* = called active by the depositor; i = inactive; ? = inconclusive; / = no result shown; + = active, no number. Hits are enriched below; roughly 3.7% of the tested compounds scored in any of these assays.

SMILES	Mdm2-MdmX inh	MDM2 E3 inh	Dynein transport	Beta2AR agonist	UPR XBP1 act	CHOP UPR activ	Dynein inh conf	Mdm2 MdmX conf	Full FLuc ctr	others
CS(=O)(=O)c1sc(C#N)c2c1C(=O)CC(c1ccccc1)C2 (stereo unspecified)	99*	-19	-3.8*	106*	-11	-11	?	100*	2
COC(=O)c1cc(=O)n(Cc2ccc3c(c2)OCO3)c(=Nc2ccc(F)c(Cl)c2)s1	62*	-17	-3.6*	16	3	62*	+	39	102*	UPR CHOP confirm=73*
C/C(=N\NC(=O)c1cc(Br)ccc1O)c1ccccn1	57*	/	/	9	3	213*	/	39	50*	UPR CHOP confirm=223*
COc1ccc(NC(=O)Cn2nnc(C(=O)NCc3ccc(C)cc3)c2N)cc1OC	14	/	/	1	-2	0	/	/	/
CC(=O)n1cc(N(C(=O)CCl)c2ccc([N+](=O)[O-])cc2)c2ccccc21	98*	-8	-5*	61*	-9	-8	+	80*	42*
S=C(NCc1ccco1)N1CCN(c2ccccn2)CC1	4	-9	-0.69	-11	-6	2	/	/	/
O=C(CCCN1C(=O)S/C(=C/C=C/c2ccccc2)C1=O)Nc1ccc(C(=O)O)cc1	14	/	/	3	0	3	/	/	/
COC(=O)c1ccc(OCCN2CCCCCC2)cc1	13	-16	1.1	1	0	-1	/	/	/
Cc1cc2oc(=O)cc(Cn3ncc(Cl)c(Cl)c3=O)c2cc1Cl	96*	10	-6.1*	9	-8	2	+	98*	54*
CCOC(=O)C1CCN(C(=O)CNC(=O)Cn2c(C)cc3ccccc3c2=O)CC1	7	/	/	4	4	2	/	/	/
Cc1noc(C)c1COc1ccc(C(=O)N2CCCC(C(F)(F)F)C2)cc1 (stereo unspecified)	14	/	/	-4	-1	2	/	/	/
Cc1ccc(C)c(C(=O)Cn2ncc(Cl)c(Cl)c2=O)c1	97*	-19	-4.7*	41	-1	87*	?	84*	32	UPR CHOP confirm=67*
CC(=O)OC1CC2(C)/C(=N\O)CCC2C2CCc3cc(O)ccc3C12 (stereo unspecified)	23	/	/	1	10	0	/	/	/
COc1ccccc1-c1cc(C(F)(F)F)nc(S(=O)(=O)CCCC(=O)NCc2ccc(F)cc2)n1	99*	19	0.31	37	-1	124*	/	90*	51*	UPR CHOP confirm=271*
Cn1c(/C=N/Nc2nc3ccccc3[nH]2)nc2ccccc21	-132	-33	0.59	-1	21	1	/	/	/
O=C(CCN1C(=O)/C(=C/c2ccccc2Cl)SC1=S)Nc1ccccn1	14	/	/	-2	0	1	/	/	/
O=C(CCl)N(CCCNC(=O)C(F)(F)F)c1ccc([N+](=O)[O-])cc1	93*	-4	-5*	7	3	30	+	72*	38*
COc1ccc(N(C(=O)CCl)C(C(=O)NC2CCCCC2)c2cccnc2)cc1 (stereo unspecified)	96*	-15	-5.4*	18	-1	25	+	100*	54*
COc1ccccc1NCC(=O)N/N=C/c1cccnc1	0	-11	-0.24	-5	0	0	/	/	/
CC(C)(C)CN1CCC(Oc2cccc(C(=O)N3CCNC(=O)C3(C)C)c2)CC1	12	/	/	1	-3	2	/	/	/
C=CCSC(=C(C#N)C#N)c1cc2c([nH]1)CCCC2	81*	-22	-4*	37	-5	43*	+	16	/	UPR CHOP confirm=55*
Cc1ccc(/C=C/C(=O)NC2CCCCCCC2)o1	-5	14	-2.8	6	4	125*	/	/	/	UPR CHOP confirm=3
COc1ccc(N=CC2=C(Nc3ccc(OC)cc3)c3c(C)nn(-c4ccccn4)c3CC2)cc1	90*	/	-4.3	/	6	59*	i	72*	22
CCOC(=O)c1c(S(=O)(=O)N(C)C2CCCCC2)c(C)n(C)c1C	8	/	/	0	-6	0	/	/	/
COc1cc(/C=C2\COC/C(=C\c3ccc(O)c(OC)c3)C2=O)ccc1O	100*	16	-5.7*	28	-6	140*	+	100*	53*	UPR CHOP confirm=112*
SMILES	Mdm2-MdmX inh	MDM2 E3 inh	Dynein transport	Beta2AR agonist	UPR XBP1 act	CHOP UPR activ	Dynein inh conf	Mdm2 MdmX conf	Full FLuc ctr	others
O=C(CC(C(=O)O)c1cccc(Br)c1)c1ccc(Cl)cc1 (stereo unspecified)	21	/	/	-8	-1	1	/	/	/
O=C1CCCCc2sc(Br)c([N+](=O)[O-])c2N1	64*	-21	-6.5*	2	-7	17	+	30	57*
COc1ccc(CCn2c(C)cc(C(=O)CCl)c2C)cc1OC	74*	-17	-3.7*	7	0	79*	+	27	/	UPR CHOP confirm=122*
COc1ccc(C(=O)Oc2cc(/C=N/NC(N)=S)ccc2OC)cc1	28	9	-0.6	0	4	1	/	/	/
CCOc1cc(CNCCCN2CCOCC2)cc(Br)c1OCc1ccccc1Cl	92*	-6	-5.1*	30	15	4	i	34	52*
CC(C)C(=O)NNC(=O)c1cc2sccc2s1	-14	-4	1.3	-3	2	2	/	/	/
O=C(COC(=O)c1cc(Cl)ccc1O)Nc1cc(C(F)(F)F)ccc1N1CCOCC1	4	/	/	2	0	-1	/	/	/
COc1ccc(/C=N/Nc2cc(C)nc(-n3nc(C)cc3C)n2)c(OC)c1	55*	1	-0.21	14	10	142*	/	38	48*	UPR CHOP confirm=88*
CNC(=O)c1[nH]nc2c1CCc1ccccc1-2	19	/	/	0	3	6	/	/	/
COc1cccc(CN(c2ccccc2C(=O)O)S(=O)(=O)c2ccc(C)cc2)c1	/	/	/	-2	/	/	/	/	/
O=C(NC1=NCCS1)c1cccc(S(=O)(=O)N2CCOCC2)c1	17	/	/	5	0	-1	/	/	/
